In ChEMBL document CHEMBL1122091, “Synthesis of pyridazine analogues of the naturally occurring nucleosides cytidine, uridine, deoxycytidine, and deoxyuridine” (1982):
The source made the active and inactive calls. The calls are words filed in the database; no cut-off is given here.

Assays:
L1210 [1] = experiment: In vitro inhibitory activity against growth of L1210 mouse leukemia cells at 10E-4 M concentration; IA means Inactive; assay type: functional, cell-based
In short: (§1)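 L1210 mouse leukemia cells grown in static suspension culture in Fischer's medium for leukemic cells of mice; growth rate over a 3-day period measured with test compound present continuously.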

L1210 [2] = experiment: In vivo percent increase in life span (%ILS) of mice bearing L1210 leukemia at a dose of 400 mg/kg; assay type: functional, Mus musculus; conditions: for ILS at 400 mg/kg: Mus musculus, L1210, dose 400 mg/kg
In short: (§2)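 Run by the NCI Division of Cancer Treatment, which supplied the data, using standard National Cancer Institute protocols for mouse L1210 leukemia.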

L1210 [3] = experiment: In vitro inhibitory activity against growth of L1210 mouse leukemia cells at 10E-4 M concentration; assay type: functional; conditions: read-out: ID50 (the source's name); in short: as §1
L1210 [4] = experiment: In vivo percent increase in life span (%ILS) of mice bearing L1210 leukemia at a dose of 200 mg/kg; assay type: functional; conditions: Mus musculus; in short: as §2

## O=c1cnn([C@@H]2O[C@H](CO)[C@@H](O)[C@H]2O)c(=O)[nH]1 [6-AZAURIDINE]
L1210 [1]
  ID50: inactive
L1210 [2]
  ILS at 400 mg/kg: < 25%

## COc1cnn(C2O[C@H](CO)[C@@H](O)[C@H]2O)c(=O)c1Cl (stereo partly drawn)
L1210 [1]
  ID50: inactive
L1210 [2]
  ILS at 400 mg/kg: < 25%

## CC(=O)OC[C@H]1O[C@@H](n2ncc(N)cc2=O)[C@H](OC(C)=O)[C@@H]1OC(C)=O
L1210 [1]
  ID50: inactive
L1210 [2]
  ILS at 400 mg/kg: < 25%

## O=C(OC[C@H]1O[C@@H](n2ncccc2=O)[C@H](OC(=O)c2ccccc2)[C@@H]1OC(=O)c1ccccc1)c1ccccc1
L1210 [1]
  ID50: inactive
L1210 [2]
  ILS at 400 mg/kg: < 25%

## CC(=O)OC[C@H]1O[C@@H](N2N=CC(=O)CC2=O)[C@H](OC(C)=O)[C@@H]1OC(C)=O
L1210 [1]
  ID50: inactive
L1210 [2]
  ILS at 400 mg/kg: < 25%

## Nc1cnn(C2O[C@H](CO)[C@@H](O)[C@H]2O)c(=O)c1 (stereo partly drawn)
L1210 [1]
  ID50: inactive
L1210 [2]
  ILS at 400 mg/kg: < 25%

## CN(C)c1cnn(C2O[C@H](CO)[C@@H](O)[C@H]2O)c(=O)c1 (stereo partly drawn)
L1210 [1]
  ID50: inactive
L1210 [2]
  ILS at 400 mg/kg: < 25%

## Nc1cnn(C2O[C@H](CO)[C@@H](O)[C@H]2O)c(=O)c1Cl (stereo partly drawn)
L1210 [1]
  ID50: inactive
L1210 [2]
  ILS at 400 mg/kg: < 25%

## COc1cnn(C2O[C@H](CO)[C@@H](O)[C@H]2O)c(=O)c1 (stereo partly drawn)
L1210 [1]
  ID50: inactive
L1210 [2]
  ILS at 400 mg/kg: < 25%

## O=c1cccnn1C1O[C@H](CO)[C@@H](O)[C@H]1O (stereo partly drawn)
L1210 [1]
  ID50: inactive
L1210 [2]
  ILS at 400 mg/kg: < 25%

## O=c1cc(O)cnn1[C@@H]1O[C@H](CO)[C@@H](O)[C@H]1O (stereo in doubt; 17)
L1210 [2]; dose 400 mg/kg
  ILS: >25%

## COc1cnn([C@H]2C[C@H](O)[C@@H](CO)O2)c(=O)c1
L1210 [1]
  ID50: inactive
L1210 [2]
  ILS at 400 mg/kg: < 25%

## C[Si](C)(C)Oc1nncc(Cl)c1Cl
L1210 [1]
  ID50: inactive
L1210 [2]
  ILS at 400 mg/kg: < 25%

## Nc1cnn([C@H]2C[C@H](O)[C@@H](CO)O2)c(=O)c1Cl
L1210 [1]
  ID50: inactive
L1210 [2]
  ILS at 400 mg/kg: < 25%

## CNc1cnn(C2O[C@H](CO)[C@@H](O)[C@H]2O)c(=O)c1 (stereo partly drawn)
L1210 [1]
  ID50: inactive
L1210 [2]
  ILS at 400 mg/kg: < 25%

## CNc1cnn(C2O[C@H](CO)[C@@H](O)[C@H]2O)c(=O)c1Cl (stereo partly drawn)
L1210 [1]
  ID50: inactive
L1210 [2]
  ILS at 400 mg/kg: < 25%

## CN(C)c1cnn(C2O[C@H](CO)[C@@H](O)[C@H]2O)c(=O)c1N(C)C (stereo partly drawn)
L1210 [1]
  ID50: inactive
L1210 [2]
  ILS at 400 mg/kg: < 25%

## O=C1C=NN(C2O[C@H](CO)[C@@H](O)[C@H]2O)C(=O)C1 (stereo partly drawn)
L1210 [1]
  ID50: inactive
L1210 [2]
  ILS at 400 mg/kg: < 25%

## Nc1cnn([C@H]2C[C@H](O)[C@@H](CO)O2)c(=O)c1
L1210 [1]
  ID50: inactive
L1210 [2]
  ILS at 400 mg/kg: < 25%

## O=C1C=NN([C@H]2C[C@H](O)[C@@H](CO)O2)C(=O)C1
L1210 [1]
  ID50: inactive
L1210 [2]
  ILS at 400 mg/kg: < 25%

## CC1(C)O[C@@H]2[C@H](O1)[C@@H](CO)O[C@H]2n1ncc(N)c(Cl)c1=O
L1210 [1]
  ID50: inactive
L1210 [2]
  ILS at 400 mg/kg: < 25%

## Oc1nncc(Cl)c1Cl
L1210 [1]
  ID50: inactive
L1210 [2]
  ILS at 400 mg/kg: > 25%

## O=c1c(SCc2ccccc2)c(SCc2ccccc2)cnn1C1O[C@H](CO)[C@@H](O)[C@H]1O (stereo partly drawn)
L1210 [1]
  ID50: inactive
L1210 [2]
  ILS at 400 mg/kg: < 25%

## O=c1ccn([C@@H]2O[C@H](CO)[C@@H](O)[C@H]2O)c(=O)[nH]1 [URIDINE]
L1210 [1]
  ID50: inactive
L1210 [2]
  ILS at 400 mg/kg: < 25%

## O=c1cc(O)cnn1[C@@H]1O[C@H](CO)[C@@H](O)[C@H]1O (stereo in doubt; 15)
L1210 [3]
  IC50: 70 µM
L1210 [4]
  ILS at 200 mg/kg: 32%
L1210 [2]
  ILS at 400 mg/kg: 32%

## COc1cnn([C@H]2C[C@H](O)[C@@H](CO)O2)c(=O)c1Cl
L1210 [1]
  ID50: inactive
L1210 [2]
  ILS at 400 mg/kg: < 25%

## O=C(OC[C@H]1O[C@@H](n2ncc(Cl)c(Cl)c2=O)[C@H](OC(=O)c2ccccc2)[C@@H]1OC(=O)c1ccccc1)c1ccccc1
L1210 [1]
  ID50: inactive
L1210 [2]
  ILS at 400 mg/kg: < 25%

## CN(C)c1cnn(C2O[C@H](CO)[C@@H](O)[C@H]2O)c(=O)c1Cl (stereo partly drawn)
L1210 [1]
  ID50: inactive
L1210 [2]
  ILS at 400 mg/kg: < 25%

## CSc1cnn(C2O[C@H](CO)[C@@H](O)[C@H]2O)c(=O)c1SC (stereo partly drawn)
L1210 [1]
  ID50: inactive
L1210 [2]
  ILS at 400 mg/kg: < 25%
